Results from ChEMBL document CHEMBL5712886, “Discovery and Characterization of GSK2801, a Selective Chemical Probe for the Bromodomains BAZ2A and BAZ2B” (J Med Chem, 2016).
Active and inactive are the calls of the source.

Columns and labels:
Details in all cases: dose 0.2-1 µM
[1] = molecular target: Histone-lysine N-methyltransferase ASH1L (Homo sapiens) (UniProt Q9NR48); assay: Binding affinity to biotinylated ASH1L bromodomain (unknown origin) expressed in Escherichia coli at 0.2 to 1 uM by Biolayer Interferometric analysis
In short: (§1)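 Bromodomains carrying a BirA biotin ligase targeting sequence, coexpressed with BirA in bacteria to give homogeneous in vivo biotin labelling, checked by mass spectrometry. Biotinylated proteins probed by biolayer interferometry with compound at two concentrations, 0.2 and 1.0 μM.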

[2] = molecular target: ATPase family AAA domain-containing protein 2 (Homo sapiens) (UniProt Q6PL18); assay: Binding affinity to biotinylated ATAD2 (unknown origin) expressed in Escherichia coli at 0.2 to 1 uM by Biolayer Interferometric analysis; in short: as §1
[3] = molecular target: Tyrosine-protein kinase BAZ1B (Homo sapiens) (UniProt Q9UIG0); assay: Binding affinity to biotinylated BAZ1B (unknown origin) expressed in Escherichia coli at 0.2 to 1 uM by Biolayer Interferometric analysis; in short: as §1
[4] = molecular target: Bromodomain-containing protein 1 (Homo sapiens) (UniProt O95696); assay: Binding affinity to biotinylated BRD1 (unknown origin) expressed in Escherichia coli at 0.2 to 1 uM by Biolayer Interferometric analysis; in short: as §1
[5] = molecular target: Bromodomain-containing protein 2 (Homo sapiens) (UniProt P25440); assay: Binding affinity to biotinylated BRD2 bromodomain-1 (unknown origin) expressed in Escherichia coli at 0.2 to 1 uM by Biolayer Interferometric analysis; in short: as §1
[6] = molecular target: Bromodomain-containing protein 2 (Homo sapiens) (UniProt P25440); assay: Binding affinity to biotinylated BRD2 bromodomain-2 (unknown origin) expressed in Escherichia coli at 0.2 to 1 uM by Biolayer Interferometric analysis; in short: as §1
[7] = molecular target: Bromodomain-containing protein 3 (Homo sapiens) (UniProt Q15059); assay: Binding affinity to biotinylated BRD3 bromodomain-1 (unknown origin) expressed in Escherichia coli at 0.2 to 1 uM by Biolayer Interferometric analysis; in short: as §1
[8] = molecular target: Bromodomain-containing protein 3 (Homo sapiens) (UniProt Q15059); assay: Binding affinity to biotinylated BRD3 bromodomain-2 (unknown origin) expressed in Escherichia coli at 0.2 to 1 uM by Biolayer Interferometric analysis; in short: as §1
[9] = molecular target: Bromodomain-containing protein 4 (Homo sapiens) (UniProt O60885); assay: Binding affinity to biotinylated BRD4 bromodomain-1 (unknown origin) expressed in Escherichia coli at 0.2 to 1 uM by Biolayer Interferometric analysis; in short: as §1
[10] = molecular target: Bromodomain-containing protein 4 (Homo sapiens) (UniProt O60885); assay: Binding affinity to biotinylated BRD4 bromodomain-2 (unknown origin) expressed in Escherichia coli at 0.2 to 1 uM by Biolayer Interferometric analysis; in short: as §1
[11] = molecular target: Bromodomain testis-specific protein (Homo sapiens) (UniProt Q58F21); assay: Binding affinity to biotinylated BRDT bromodomain-2 (unknown origin) expressed in Escherichia coli at 0.2 to 1 uM by Biolayer Interferometric analysis; in short: as §1
[12] = molecular target: Peregrin (Homo sapiens) (UniProt P55201); assay: Binding affinity to biotinylated BRPF1 bromodomain-1 (unknown origin) expressed in Escherichia coli at 0.2 to 1 uM by Biolayer Interferometric analysis; in short: as §1
[13] = molecular target: Chromatin remodeling regulator CECR2 (Homo sapiens) (UniProt Q9BXF3); assay: Binding affinity to biotinylated CECR2 (unknown origin) expressed in Escherichia coli at 0.2 to 1 uM by Biolayer Interferometric analysis; in short: as §1
[14] = molecular target: CREB-binding protein (Homo sapiens) (UniProt Q92793); assay: Binding affinity to biotinylated CREBBP (unknown origin) expressed in Escherichia coli at 0.2 to 1 uM by Biolayer Interferometric analysis; in short: as §1
[15] = molecular target: Nucleosome-remodeling factor subunit BPTF (Homo sapiens) (UniProt Q12830); assay: Binding affinity to biotinylated FALZ (unknown origin) expressed in Escherichia coli at 0.2 to 1 uM by Biolayer Interferometric analysis; in short: as §1
[16] = molecular target: Histone acetyltransferase KAT2A (Homo sapiens) (UniProt Q92830); assay: Binding affinity to biotinylated GCN5L2 (unknown origin) expressed in Escherichia coli at 0.2 to 1 uM by Biolayer Interferometric analysis; in short: as §1
[17] = molecular target: Protein polybromo-1 (Homo sapiens) (UniProt Q86U86); assay: Binding affinity to biotinylated PB1 bromodomain-2 (unknown origin) expressed in Escherichia coli at 0.2 to 1 uM by Biolayer Interferometric analysis; in short: as §1
[18] = molecular target: Protein polybromo-1 (Homo sapiens) (UniProt Q86U86); assay: Binding affinity to biotinylated PB1 bromodomain-4 (unknown origin) expressed in Escherichia coli at 0.2 to 1 uM by Biolayer Interferometric analysis; in short: as §1
[19] = molecular target: Protein polybromo-1 (Homo sapiens) (UniProt Q86U86); assay: Binding affinity to biotinylated PB1 bromodomain-5 (unknown origin) expressed in Escherichia coli at 0.2 to 1 uM by Biolayer Interferometric analysis; in short: as §1
[20] = molecular target: Protein polybromo-1 (Homo sapiens) (UniProt Q86U86); assay: Binding affinity to biotinylated PB1 bromodomain-6 (unknown origin) expressed in Escherichia coli at 0.2 to 1 uM by Biolayer Interferometric analysis; in short: as §1
[21] = molecular target: Histone acetyltransferase KAT2B (Homo sapiens) (UniProt Q92831); assay: Binding affinity to biotinylated PCAF (unknown origin) expressed in Escherichia coli at 0.2 to 1 uM by Biolayer Interferometric analysis; in short: as §1
[22] = molecular target: PH-interacting protein (Homo sapiens) (UniProt Q8WWQ0); assay: Binding affinity to biotinylated PHIP (unknown origin) expressed in Escherichia coli at 0.2 to 1 uM by Biolayer Interferometric analysis; in short: as §1
[23] = molecular target: SWI/SNF-related matrix-associated actin-dependent regulator of chromatin subfamily A member 4 (Homo sapiens, UniProt P51532); assay: Binding affinity to biotinylated SMARCA4 (unknown origin) expressed in Escherichia coli at 0.2 to 1 uM by Biolayer Interferometric analysis; in short: as §1
[24] = molecular target: Transcription initiation factor TFIID subunit 1 (Homo sapiens) (UniProt P21675); assay: Binding affinity to biotinylated TAF1 bromodomain-1 (unknown origin) expressed in Escherichia coli at 0.2 to 1 uM by Biolayer Interferometric analysis; in short: as §1
[25] = molecular target: Transcription initiation factor TFIID subunit 1 (Homo sapiens) (UniProt P21675); assay: Binding affinity to biotinylated TAF1 bromodomain-2 (unknown origin) expressed in Escherichia coli at 0.2 to 1 uM by Biolayer Interferometric analysis; in short: as §1
[26] = molecular target: Transcription initiation factor TFIID subunit 1-like (Homo sapiens) (UniProt Q8IZX4); assay: Binding affinity to biotinylated TAF1L bromodomain-1 (unknown origin) expressed in Escherichia coli at 0.2 to 1 uM by Biolayer Interferometric analysis; in short: as §1
[27] = molecular target: Transcription intermediary factor 1-beta (Homo sapiens) (UniProt Q13263); assay: Binding affinity to biotinylated TRIM28 (unknown origin) expressed in Escherichia coli at 0.2 to 1 uM by Biolayer Interferometric analysis; in short: as §1
[28] = molecular target: Bromodomain and WD repeat-containing protein 1 (Homo sapiens) (UniProt Q9NSI6); assay: Binding affinity to biotinylated WDR9 (unknown origin) expressed in Escherichia coli at 0.2 to 1 uM by Biolayer Interferometric analysis; in short: as §1
[29] = molecular target: Nuclear body protein SP140 (Homo sapiens) (UniProt Q13342); assay: Binding affinity to biotinylated SP140 (unknown origin) expressed in Escherichia coli at 0.2 to 1 uM by Biolayer Interferometric analysis; in short: as §1

Measured: Activity

Chain of Bromodomain-containing protein 3 (Homo sapiens) (Q15059 2-726 limits assumed): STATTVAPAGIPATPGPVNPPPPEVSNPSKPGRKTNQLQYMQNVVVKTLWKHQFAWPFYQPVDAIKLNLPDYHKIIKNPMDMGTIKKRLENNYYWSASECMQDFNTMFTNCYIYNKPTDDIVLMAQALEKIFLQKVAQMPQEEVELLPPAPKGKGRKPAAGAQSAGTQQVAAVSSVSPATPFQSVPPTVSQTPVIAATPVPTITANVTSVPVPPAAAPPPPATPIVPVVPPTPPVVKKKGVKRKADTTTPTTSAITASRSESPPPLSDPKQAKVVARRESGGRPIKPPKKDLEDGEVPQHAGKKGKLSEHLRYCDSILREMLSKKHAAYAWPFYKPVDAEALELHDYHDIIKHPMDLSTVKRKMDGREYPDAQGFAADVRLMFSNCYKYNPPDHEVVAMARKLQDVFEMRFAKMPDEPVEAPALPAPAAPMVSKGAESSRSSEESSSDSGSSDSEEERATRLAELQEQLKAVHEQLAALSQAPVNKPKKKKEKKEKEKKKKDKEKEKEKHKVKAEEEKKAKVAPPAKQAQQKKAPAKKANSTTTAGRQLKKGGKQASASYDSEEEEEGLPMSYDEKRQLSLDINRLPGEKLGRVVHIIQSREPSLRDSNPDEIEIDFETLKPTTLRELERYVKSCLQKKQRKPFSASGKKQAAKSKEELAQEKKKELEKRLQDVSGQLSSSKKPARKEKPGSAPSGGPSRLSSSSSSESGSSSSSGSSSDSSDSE
Chain of Bromodomain-containing protein 2 (Homo sapiens) (P25440 whole entry, looked up): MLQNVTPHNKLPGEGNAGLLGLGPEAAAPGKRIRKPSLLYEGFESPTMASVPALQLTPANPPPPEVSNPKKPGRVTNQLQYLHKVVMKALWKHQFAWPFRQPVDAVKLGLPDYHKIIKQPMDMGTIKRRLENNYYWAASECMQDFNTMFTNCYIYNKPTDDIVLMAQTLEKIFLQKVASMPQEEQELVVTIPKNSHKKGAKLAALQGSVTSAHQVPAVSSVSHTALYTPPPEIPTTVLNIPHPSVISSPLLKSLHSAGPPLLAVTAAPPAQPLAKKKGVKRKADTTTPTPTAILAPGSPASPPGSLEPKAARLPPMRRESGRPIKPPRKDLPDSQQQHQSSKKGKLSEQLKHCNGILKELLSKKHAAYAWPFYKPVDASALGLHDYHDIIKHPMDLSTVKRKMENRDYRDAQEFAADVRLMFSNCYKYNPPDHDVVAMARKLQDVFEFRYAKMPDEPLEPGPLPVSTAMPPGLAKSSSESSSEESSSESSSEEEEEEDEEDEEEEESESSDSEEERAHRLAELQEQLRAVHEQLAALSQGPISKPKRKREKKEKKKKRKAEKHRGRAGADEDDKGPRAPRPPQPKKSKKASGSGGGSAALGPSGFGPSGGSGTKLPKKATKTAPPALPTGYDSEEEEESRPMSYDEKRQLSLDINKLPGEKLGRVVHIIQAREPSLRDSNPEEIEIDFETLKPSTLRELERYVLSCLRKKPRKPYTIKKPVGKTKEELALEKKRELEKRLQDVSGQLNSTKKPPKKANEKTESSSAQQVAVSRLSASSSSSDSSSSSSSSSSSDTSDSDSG
Chain of Transcription initiation factor TFIID subunit 1 (Homo sapiens) (P21675 whole entry): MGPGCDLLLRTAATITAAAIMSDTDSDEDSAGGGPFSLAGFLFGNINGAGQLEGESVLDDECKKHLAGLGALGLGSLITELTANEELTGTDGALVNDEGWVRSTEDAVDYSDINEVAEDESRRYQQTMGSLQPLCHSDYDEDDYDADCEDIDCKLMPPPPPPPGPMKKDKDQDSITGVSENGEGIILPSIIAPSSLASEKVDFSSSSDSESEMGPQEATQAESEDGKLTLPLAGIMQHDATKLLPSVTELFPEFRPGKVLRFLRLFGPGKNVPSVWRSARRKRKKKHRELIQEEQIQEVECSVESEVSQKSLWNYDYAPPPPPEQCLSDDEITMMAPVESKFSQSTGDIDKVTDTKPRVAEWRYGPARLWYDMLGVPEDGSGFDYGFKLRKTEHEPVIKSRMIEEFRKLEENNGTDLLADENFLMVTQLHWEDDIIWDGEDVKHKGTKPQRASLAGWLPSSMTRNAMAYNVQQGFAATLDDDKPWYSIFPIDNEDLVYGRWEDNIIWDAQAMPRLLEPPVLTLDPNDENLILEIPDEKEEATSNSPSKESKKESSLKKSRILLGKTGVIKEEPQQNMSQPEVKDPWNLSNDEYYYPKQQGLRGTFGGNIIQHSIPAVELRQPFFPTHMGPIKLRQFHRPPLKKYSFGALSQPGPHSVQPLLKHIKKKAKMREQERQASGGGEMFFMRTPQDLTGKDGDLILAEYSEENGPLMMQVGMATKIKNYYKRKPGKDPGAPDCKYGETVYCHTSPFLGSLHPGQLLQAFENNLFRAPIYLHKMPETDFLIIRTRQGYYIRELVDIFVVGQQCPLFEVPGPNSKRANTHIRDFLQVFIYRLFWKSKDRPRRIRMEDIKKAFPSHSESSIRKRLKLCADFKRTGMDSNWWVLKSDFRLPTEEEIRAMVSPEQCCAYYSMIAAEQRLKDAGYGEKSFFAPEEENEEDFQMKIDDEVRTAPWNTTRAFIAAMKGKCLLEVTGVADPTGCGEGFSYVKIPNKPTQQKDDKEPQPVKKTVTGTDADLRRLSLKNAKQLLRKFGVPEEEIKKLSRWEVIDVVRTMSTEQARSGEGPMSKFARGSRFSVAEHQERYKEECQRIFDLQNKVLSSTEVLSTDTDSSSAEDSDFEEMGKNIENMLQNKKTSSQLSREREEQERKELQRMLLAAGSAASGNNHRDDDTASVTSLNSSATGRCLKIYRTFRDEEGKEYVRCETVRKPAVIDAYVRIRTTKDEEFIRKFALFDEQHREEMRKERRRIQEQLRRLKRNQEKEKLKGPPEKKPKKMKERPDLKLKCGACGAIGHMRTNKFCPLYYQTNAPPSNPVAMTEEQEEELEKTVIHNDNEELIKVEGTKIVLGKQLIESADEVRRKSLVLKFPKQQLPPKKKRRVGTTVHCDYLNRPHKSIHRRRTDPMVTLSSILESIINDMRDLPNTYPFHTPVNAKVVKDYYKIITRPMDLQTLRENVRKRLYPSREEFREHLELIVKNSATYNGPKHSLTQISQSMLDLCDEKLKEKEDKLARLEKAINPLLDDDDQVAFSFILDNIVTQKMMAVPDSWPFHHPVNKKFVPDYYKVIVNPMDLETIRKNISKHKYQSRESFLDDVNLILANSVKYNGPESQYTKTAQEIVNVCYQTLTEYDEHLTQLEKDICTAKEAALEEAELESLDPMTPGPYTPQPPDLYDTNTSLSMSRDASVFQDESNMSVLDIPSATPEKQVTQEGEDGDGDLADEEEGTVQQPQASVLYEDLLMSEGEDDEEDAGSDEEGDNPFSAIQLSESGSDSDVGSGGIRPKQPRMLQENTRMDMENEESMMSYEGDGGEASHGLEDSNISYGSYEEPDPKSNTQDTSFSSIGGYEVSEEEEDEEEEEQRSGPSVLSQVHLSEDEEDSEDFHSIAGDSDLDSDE
Chain of Protein polybromo-1 (Homo sapiens) (Q86U86 whole entry): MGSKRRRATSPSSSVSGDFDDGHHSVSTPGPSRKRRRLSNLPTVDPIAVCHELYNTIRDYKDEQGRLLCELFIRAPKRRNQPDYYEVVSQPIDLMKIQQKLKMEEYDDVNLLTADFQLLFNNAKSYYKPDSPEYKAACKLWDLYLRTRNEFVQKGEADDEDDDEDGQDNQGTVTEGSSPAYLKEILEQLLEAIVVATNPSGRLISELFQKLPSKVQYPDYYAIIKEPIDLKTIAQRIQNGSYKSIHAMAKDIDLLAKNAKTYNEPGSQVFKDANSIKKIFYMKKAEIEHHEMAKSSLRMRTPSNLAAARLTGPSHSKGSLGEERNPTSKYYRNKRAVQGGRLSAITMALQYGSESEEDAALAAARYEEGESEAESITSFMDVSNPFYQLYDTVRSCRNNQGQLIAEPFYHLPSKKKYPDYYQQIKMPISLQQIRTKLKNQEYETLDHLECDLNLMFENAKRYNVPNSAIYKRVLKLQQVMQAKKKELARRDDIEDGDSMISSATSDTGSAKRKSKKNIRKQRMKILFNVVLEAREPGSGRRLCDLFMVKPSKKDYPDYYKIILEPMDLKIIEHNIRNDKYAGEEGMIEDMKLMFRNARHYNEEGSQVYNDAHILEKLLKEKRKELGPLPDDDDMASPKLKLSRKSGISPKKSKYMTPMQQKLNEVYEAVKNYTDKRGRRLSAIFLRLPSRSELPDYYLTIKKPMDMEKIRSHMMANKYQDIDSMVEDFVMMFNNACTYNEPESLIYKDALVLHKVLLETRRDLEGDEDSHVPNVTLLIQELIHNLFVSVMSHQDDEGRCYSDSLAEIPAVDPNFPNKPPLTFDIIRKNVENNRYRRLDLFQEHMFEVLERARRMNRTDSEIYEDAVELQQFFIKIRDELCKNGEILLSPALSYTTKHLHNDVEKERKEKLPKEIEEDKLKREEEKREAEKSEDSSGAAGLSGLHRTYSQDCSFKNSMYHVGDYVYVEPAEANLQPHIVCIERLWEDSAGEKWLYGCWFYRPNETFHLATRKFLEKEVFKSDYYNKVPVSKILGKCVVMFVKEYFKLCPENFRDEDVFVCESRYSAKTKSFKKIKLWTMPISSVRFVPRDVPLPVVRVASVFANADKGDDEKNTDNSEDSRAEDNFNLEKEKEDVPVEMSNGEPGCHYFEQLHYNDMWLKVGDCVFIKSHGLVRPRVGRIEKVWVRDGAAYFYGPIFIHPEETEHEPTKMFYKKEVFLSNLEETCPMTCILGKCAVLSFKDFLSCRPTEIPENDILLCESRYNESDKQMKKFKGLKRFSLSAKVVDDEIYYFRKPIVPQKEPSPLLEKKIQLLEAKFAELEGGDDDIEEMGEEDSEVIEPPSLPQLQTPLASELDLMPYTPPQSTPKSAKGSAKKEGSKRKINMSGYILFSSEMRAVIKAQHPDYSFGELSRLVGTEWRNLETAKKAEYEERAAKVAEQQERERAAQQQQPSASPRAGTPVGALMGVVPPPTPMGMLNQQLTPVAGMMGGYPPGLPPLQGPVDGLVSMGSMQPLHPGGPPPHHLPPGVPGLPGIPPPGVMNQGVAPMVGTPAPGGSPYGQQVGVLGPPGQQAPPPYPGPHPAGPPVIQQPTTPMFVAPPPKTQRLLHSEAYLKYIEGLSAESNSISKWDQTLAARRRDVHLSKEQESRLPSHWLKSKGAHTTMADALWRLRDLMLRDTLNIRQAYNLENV

CCCOc1ccn2c(C(C)=O)cc(-c3ccccc3S(C)(=O)=O)c2c1
inactive: all assays above

CCCOc1ccn2c(C(C)=O)cc(-c3cccc(OC)c3)c2c1
inactive: all assays above
